Data on 9 molecules can be found in paper PMC7115683 (European Journal of Medicinal Chemistry, 2013).

The subject of one series is Feline herpes virus. Nature of the series: Anti-Feline Herpes Virus activity in CRFK cell cultures. Type of series: cell-based. The following applies: for EC50: CRFK, read-out: EC50 Feline herpes virus.
Series [1] relates to P. falciparum (CQ^S) D10 strain. Nature of the series: In vitro antimalarial activity, parasite lactate dehydrogenase assay, D10 strain. It counts as cell-based. The following applies: Plasmodium falciparum, D10, read-out: D10 IC50.
Series [2] deals with P. falciparum (CQ^R) Dd2 strain. In words: In vitro antimalarial activity, Dd2 strain. It counts as cell-based, Plasmodium falciparum.
A short description of series [3]: Monomeric heme binding, UV-visible titration and Job's plot. To be noted: association constant, HypSpec. The method in brief:
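UV–visible titration of test compound with monomeric heme at pH 7.4 (HEPES) and at food-vacuole pH 5.6 (MES), 1 cm cuvette at 25 °C. Association constants (log K) derived from the titration curves by non-linear least-squares fitting in HypSpec.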

A short description of series [4]: μ-oxo heme binding, UV-visible titration and Job's plot. To be noted: pH 5.8; association constant, HypSpec. The method in brief:
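UV–visible titration of test compound with μ-oxo heme at pH 5.8, plus Job plot (absorbance ratio A/A0 against mole fraction of test compound). Binding constant (log K) computed with HypSpec.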

Series [5] concerns CT DNA. In words: CT DNA binding, fluorescence titration. The following applies: emission band at 380 nm upon addition of CT DNA. In outline: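 Steady-state fluorescence at ambient temperature. Test compound (17.1 μM) in buffered methanol titrated with CT DNA (0.5–150 μM). Excitation 330 nm, emission monitored at 376 nm.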
Series [6] concerns CT DNA. In words: CT DNA binding, UV spectrophotometry titration. The following applies: both absorptions (255 and 330 nm), CT-DNA addition. In outline: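 Test compound (30 μM) in buffered methanol titrated with CT-DNA (4–200 μM). UV–visible spectra recorded 200–1100 nm in a 1 cm quartz cuvette, cell holder at 25 °C. Changes followed at the 255 nm and 330 nm absorption bands.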

In series [7] the test system is Madin Darby canine kidney (MDCK) cells. To be noted: 50% cytotoxic concentration, MTS assay.
Series [8] deals with Feline corona virus (FIPV). Nature of the series: Anti-Feline Corona Virus activity in CRFK cell cultures. The following applies: HHA, UDA. It counts as cell-based.
For series [9], the system named is Crandell-Rees Feline Kidney (CRFK) cell cultures. The following applies: MTS assay, HHA, UDA. (Tetrazolium dyes change colour on reduction, which living cells bring about.)

Take `CCOC(=O)c1c(C)nc(OCCCNc2ccnc3cc(Cl)ccc23)nc1-c1ccccc1` [Compound 5d, Ethyl 2-(3-((7-chloroquinolin-4-yl)amino)propoxy)-4-methyl-6-phenylpyrimidine-5-carboxylate]: the concentration giving a half-maximal response (EC50) (as a rule, the concentration that produces a half-maximal response) in the series with Feline herpes virus was more than 100 µM.
Take `CCN(CC)CCCC(C)Nc1ccnc2cc(Cl)ccc12` (stereo not drawn) [CQ, Chloroquine]: the IC50 (as a rule, the concentration that gives 50% inhibition) in series [1] is 35 nM; in series [2] (Plasmodium falciparum, DD2, read-out: Dd2 IC50), 222 nM. For the same molecule, the “Monomeric heme, log K ± σ” value in [3] (pH 5.6 (MES buffer)) came to 4.65 ± 0.052; in series [3] (pH 7.4 (HEPES buffer)) it was 5.15 ± 0.176. For the same molecule, the “μ-oxoheme, log K ± σ” value in [4] is listed as 5.58 ± 0.006.
As for `COC(=O)c1c(C)nc(NCCCNc2ccnc3cc(Cl)ccc23)nc1-c1ccccc1` [Compound 5a, Methyl 2-(3-((7-chloroquinolin-4-yl)amino)propylamino)-4-methyl-6-phenylpyrimidine-5-carboxylate], in the series on Feline herpes virus, the EC50 is more than 20 µM.
On the same count and under the same terms, then `CCOC(=O)c1c(C)nc(NCCCCNc2ccnc3cc(Cl)ccc23)nc1-c1ccc(F)cc1` [Compound 5f, Ethyl 4-(4-fluorophenyl)-2-(4-((7-chloroquinolin-4-yl)amino)butylamino)-6-methylpyrimidine-5-carboxylate], with more than 100 µM; and `CCOC(=O)c1c(C)nc(NCCCCNc2ccnc3cc(Cl)ccc23)nc1-c1ccc(Cl)cc1` [Compound 5e, Ethyl 4-(4-chlorophenyl)-2-(4-((7-chloroquinolin-4-yl)amino)butylamino)-6-methylpyrimidine-5-carboxylate], with more than 100 µM.
Regarding `Cc1nc(NCCCCNc2ccnc3cc(Cl)ccc23)nc(-c2ccccc2)c1C(=O)OC(C)C` [Compound 5b, i-Propyl 2-(4-((7-chloroquinolin-4-yl)amino)butylamino)-4-methyl-6-phenylpyrimidine-5-carboxylate], the “fold increase in antimalarial activity than the standard CQ” value in series [2] (CQ^R strain of P. falciparum) is listed as 2 fold. In the series on Feline herpes virus, the EC50 is more than 20 µM. In addition, the “shift in emission band” value in the series on CT DNA [5] amounted to 80 nm. Also, the bathochromic shift in the series with CT DNA [6] is given as approximately 3 nm.
Turning to “Ethyl 2-(3-((7-chloroquinolin-4-yl)amino)propylamino)-4-methylpyrimidine-5-carboxylate [Compound 5g]”, in [7], the CC50 (usually the concentration giving 50% cytotoxicity) came out at 10.3 µM.
`CCOC(=O)c1c(C)nc(NCCCCNc2ccnc3cc(Cl)ccc23)nc1-c1ccccc1[N+](=O)[O-]` [Compound 5c, Ethyl 2-(4-((7-chloroquinolin-4-yl)amino)butylamino)-4-methyl-6-(2-nitrophenyl)pyrimidine-5-carboxylate]: the EC50 with Feline herpes virus was more than 100 µM.

B1: UDA: reference agent in the CRFK antiviral assay, values in μg/ml; not explained in the paper (protein, UniProt P11218 24-372, looked up)
Lectin/endochitinase 1: QRCGSQGGGGTCPALWCCSIWGWCGDSEPYCGRTCENKCWSGERSDHRCGAAVGNPPCGQDRCCSVHGWCGGGNDYCSGSKCQYRCSSSVRGPRVALSGNSTANSIGNVVVTEPLFDQMFSHRKDCPSQGFYSYHSFLVAAESFPAFGTIGDVATRKREVAAFLAHISQATSGERSDVENPHAWGLCHINTTTVTENDFCTSSDWPCAAGKKYSPRGPIQLTHNFNYGLAGQAIGEDLIQNPDLVEKDPIISFKTALWFWMSQHDNKPSCHDIVLNANSAANRIPNKGVIGNIISRAFGHDDFAVRSSSIGFYKRYCDMLGVSYGHDLKYWFDNTPSSEFQRIQMRVAA
Take B1: the “EC50 Feline corona virus (FIPV)” value in series [8] was determined as 1.6 µg/mL. Further, the “EC50 Feline herpes virus” value with Feline herpes virus (CRFK cell cultures, HHA, UDA) was determined as 1.0 µg/mL. Also, in [9], the CC50 turned out to be 63.2 µg/mL.
